Reference: ChEMBL document CHEMBL1133655, “Preparation and biological activity of amino acid and peptide conjugates of antitumor hydroxymethylacylfulvene” (J Med Chem, 2000)
pIC50: −log10 of the molar value. Peptide text beside a SMILES is read from it. * marks the point of attachment. X1 = CC1=C(C*)C2=C(C)C3(CC3)[C@@](C)(O)C(=O)C2=C1

Assay: Concentration required for 50% toxicity in metastatic lung carcinoma (MV522) cells.
Conditions: Homo sapiens
How it was run: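 Compounds held as 1 mg/mL DMSO stock, diluted in 20% DMSO/phosphate-buffered saline just before addition to MV 522 cultures; controls got equal DMSO/PBS. After 48 h incubation, cells were washed, stained with trypan blue and counted. Counts were reported as corresponding closely with colony-forming assay values.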
`CC1=C(CSCC[C@H](N)C(=O)O)C2=C(C)C3(CC3)[C@@](C)(O)C(=O)C2=C1` showed a pIC50 of less than 4.30.
For `CC1=C(CSCC(N)C(=O)O)C2=C(C)C3(CC3)[C@@](C)(O)C(=O)C2=C1` (stereo partly specified), the pIC50 was 4.53.
Work on `CC1=C(CSCC(NC(=O)CCC(N)C(=O)O)C(=O)NCC(=O)O)C2=C(C)C3(CC3)[C@@](C)(O)C(=O)C2=C1` (stereo partly specified) yielded a pIC50 of 4.81.
`CC(=O)NC(CSCC1=C(C)C=C2C(=O)[C@](C)(O)C3(CC3)C(C)=C21)C(=O)N[C@@H](C)c1ccccc1` (stereo partly specified) gave a pIC50 of 5.60.
`CC1=C2C(=C[C@@](C)(CO)C2O)C(=O)[C@](C)(O)C12CC2` (stereo partly specified) gave a pIC50 of 7.14.
For `CC(=O)N[C@@H](CSCC1=C(C)C=C2C(=O)[C@](C)(O)C3(CC3)C(C)=C21)C(=O)N[C@@H](Cc1ccccc1)C(=O)NCC(=O)N[C@@H](CC(C)C)C(=O)O` (Ac-C(X1)FGL-OH), the pIC50 was 4.43.
`CC(=O)N[C@@H](CSCC1=C(C)C=C2C(=O)[C@](C)(O)C3(CC3)C(C)=C21)C(=O)N[C@@H](CC(C)C)C(=O)NCC(=O)N[C@@H](Cc1ccccc1)C(=O)O` (Ac-C(X1)LGF-OH) gave a pIC50 of 4.55.
In the case of `CC(=O)N[C@@H](CSCC1=C(C)C=C2C(=O)[C@](C)(O)C3(CC3)C(C)=C21)C(=O)N[C@@H](CC(C)C)C(=O)N[C@@H](CC(C)C)C(=O)N[C@@H](Cc1ccccc1)C(=O)O` (Ac-C(X1)LLF-OH), the pIC50 was less than 4.40.
Work on `CC(=O)N[C@@H](CSCC1=C(C)C=C2C(=O)[C@](C)(O)C3(CC3)C(C)=C21)C(=O)N[C@@H](CC(C)C)C(=O)N[C@@H](CC(C)C)C(=O)N[C@@H](CC(C)C)C(=O)O` (Ac-C(X1)LLL-OH) yielded a pIC50 of 4.61.
`CC1=CC2=C(C)C3(CC3)[C@@](C)(O)C(=O)C2=C1` [ACYLFULVENE] gave a pIC50 of 6.46.
For `CC1=C(CO)C2=C(C)C3(CC3)[C@@](C)(O)C(=O)C2=C1` [IROFULVEN], the pIC50 was 8.40.
